Consider 40 compounds from ChEMBL document CHEMBL1131381, “Design and synthesis of potent, selective inhibitors of endothelin-converting enzyme” (J Med Chem, 1998).

Structures are written as SMILES.

Assay [1] concerns the target Neprilysin (Homo sapiens, UniProt P08473). The assay can be described thus: Inhibitory activity against neutral endopeptidase (NEP).
Assay [2] addresses T1, Endothelin-converting enzyme 1 (Homo sapiens, UniProt P42892).
T1 sequence (P42892 whole entry): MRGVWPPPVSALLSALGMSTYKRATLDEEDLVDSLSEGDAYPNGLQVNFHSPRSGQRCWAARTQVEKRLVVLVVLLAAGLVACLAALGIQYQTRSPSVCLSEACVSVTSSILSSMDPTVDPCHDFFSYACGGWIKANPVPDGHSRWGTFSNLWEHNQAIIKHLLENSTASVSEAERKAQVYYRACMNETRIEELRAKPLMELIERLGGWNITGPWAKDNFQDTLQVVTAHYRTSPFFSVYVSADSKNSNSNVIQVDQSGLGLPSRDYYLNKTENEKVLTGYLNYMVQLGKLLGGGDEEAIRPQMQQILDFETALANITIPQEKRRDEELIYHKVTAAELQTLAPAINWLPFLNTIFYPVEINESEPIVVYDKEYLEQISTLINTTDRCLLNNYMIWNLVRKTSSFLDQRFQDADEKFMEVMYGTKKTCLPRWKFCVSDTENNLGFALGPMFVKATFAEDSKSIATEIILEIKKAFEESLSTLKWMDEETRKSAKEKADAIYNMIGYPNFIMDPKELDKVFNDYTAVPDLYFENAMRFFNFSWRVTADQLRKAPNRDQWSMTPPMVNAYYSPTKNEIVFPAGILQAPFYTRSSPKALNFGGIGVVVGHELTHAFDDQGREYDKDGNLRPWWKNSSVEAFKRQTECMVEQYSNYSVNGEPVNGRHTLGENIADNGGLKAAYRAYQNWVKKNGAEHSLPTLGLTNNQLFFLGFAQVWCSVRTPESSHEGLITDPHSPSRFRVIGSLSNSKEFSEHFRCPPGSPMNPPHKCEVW
Nature of the assay: Inhibitory activity was assessed on CHO cells expressing recombinant human Endothelin-converting enzyme 1 (ECE-1). Format: cell-based. The essentials: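 Membrane preparation (10 µg protein) from CHO cells expressing human ECE-1 was preincubated with compound for 20 min at room temperature in 50 mM Tes pH 7.0 with 0.005% Triton X-100. Human big ET-1 was added to a final 0.2 µM for 2 h at 37 °C. ET-1 formed was measured by [¹²⁵I]ET-1 radioimmunoassay.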

Assay [3] can be described thus: Ratio of inhibitory activities against endothelin converting enzyme-1(ECE-1) and neutral endopeptidase (NEP).
For assay [4], the target named is T2, Endothelin-converting enzyme 1 (Homo sapiens) (UniProt P42892).
T2 sequence (whole entry): T1 sequence (P42892 whole entry)
The assay can be described thus: Inhibitory activity (1 uM) was assessed on CHO cells expressing in recombinant human Endothelin-converting enzyme 1 (ECE-1). In kind it is cell-based.

In assay [5] the target is T3, Neprilysin (Rattus norvegicus) (UniProt P07861).
T3 sequence (whole entry): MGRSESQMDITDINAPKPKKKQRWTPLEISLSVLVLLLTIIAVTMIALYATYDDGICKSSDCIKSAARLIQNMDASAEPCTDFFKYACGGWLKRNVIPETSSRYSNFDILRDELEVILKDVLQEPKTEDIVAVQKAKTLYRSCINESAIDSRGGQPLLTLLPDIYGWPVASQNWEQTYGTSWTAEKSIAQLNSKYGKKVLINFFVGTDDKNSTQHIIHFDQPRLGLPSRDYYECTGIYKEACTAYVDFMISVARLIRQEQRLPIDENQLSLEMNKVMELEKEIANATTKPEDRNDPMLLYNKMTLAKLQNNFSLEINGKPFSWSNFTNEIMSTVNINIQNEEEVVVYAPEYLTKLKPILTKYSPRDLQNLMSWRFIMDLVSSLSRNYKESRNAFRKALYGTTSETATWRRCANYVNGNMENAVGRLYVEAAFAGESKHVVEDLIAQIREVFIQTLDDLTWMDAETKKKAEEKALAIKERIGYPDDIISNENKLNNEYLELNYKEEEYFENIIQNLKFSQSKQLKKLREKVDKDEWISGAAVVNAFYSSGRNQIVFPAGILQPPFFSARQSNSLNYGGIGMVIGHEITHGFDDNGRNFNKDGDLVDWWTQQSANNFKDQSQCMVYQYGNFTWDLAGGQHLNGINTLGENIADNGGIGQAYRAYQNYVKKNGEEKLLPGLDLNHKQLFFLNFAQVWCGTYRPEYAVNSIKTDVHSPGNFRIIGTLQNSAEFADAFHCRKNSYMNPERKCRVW
The assay can be described thus: Inhibitory activity (10 uM) against rat neutral endopeptidase (NEP).

Sequence of Neprilysin (P08473 whole entry): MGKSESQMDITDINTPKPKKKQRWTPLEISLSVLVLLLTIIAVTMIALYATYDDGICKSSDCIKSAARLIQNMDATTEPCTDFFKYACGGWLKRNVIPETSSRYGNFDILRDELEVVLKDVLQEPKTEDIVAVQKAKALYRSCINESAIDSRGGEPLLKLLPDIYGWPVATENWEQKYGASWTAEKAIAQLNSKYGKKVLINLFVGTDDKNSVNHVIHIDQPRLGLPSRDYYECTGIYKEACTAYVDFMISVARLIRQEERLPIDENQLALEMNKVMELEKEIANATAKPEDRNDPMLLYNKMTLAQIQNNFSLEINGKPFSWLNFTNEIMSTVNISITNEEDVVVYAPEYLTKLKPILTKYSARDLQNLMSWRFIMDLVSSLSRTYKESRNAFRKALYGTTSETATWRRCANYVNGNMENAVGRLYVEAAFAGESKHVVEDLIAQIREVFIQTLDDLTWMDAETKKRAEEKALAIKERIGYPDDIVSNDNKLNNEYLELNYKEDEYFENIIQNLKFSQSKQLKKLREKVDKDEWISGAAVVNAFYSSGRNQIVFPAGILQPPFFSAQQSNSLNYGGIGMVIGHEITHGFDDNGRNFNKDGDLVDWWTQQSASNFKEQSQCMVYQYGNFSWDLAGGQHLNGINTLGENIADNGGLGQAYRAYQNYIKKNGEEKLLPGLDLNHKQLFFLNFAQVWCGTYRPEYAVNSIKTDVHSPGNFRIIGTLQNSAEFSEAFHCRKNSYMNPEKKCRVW

By IC50 is commonly meant the concentration at which inhibition is half-maximal. For `O=C(O)CN1C(=O)[C@@H](NC(=O)[C@H](CC#Cc2ccc(F)cc2F)NCP(=O)(O)O)CCc2ccccc21`, the IC50 worked out at 730 nM in assay [1] and 82 nM in assay [2]. In assay [3], the Selectivity was determined as 9.
The inhibition is the change of the read-out against control, counted positive when it falls. As for `O=C(NCCc1ccc(-c2ccccc2)cc1)[C@H](CCCc1ccccc1F)NCP(=O)(O)O`, in assay [4], the inhibition amounted to 8%.
Take `O=C(O)[C@H](CC1CCCCC1)NC(=O)[C@H](CC#Cc1ccc(F)cc1F)NCP(=O)(O)O`: the half-maximal inhibitory concentration (IC50) worked out at 2070 nM in assay [1] and 14 nM in assay [2]. Further, in assay [3], the Selectivity was 148.
As to `O=C(NCCCCc1ccccc1)[C@H](CC#Cc1ccccc1F)NCP(=O)(O)O`, in assay [4], the inhibition is 0%.
As for `CC(C)C[C@H](NC(=O)[C@H](CC#Cc1ccc(F)cc1F)NCP(=O)(O)O)C(=O)O`, the results for the concentration for half-maximal inhibition (IC50) in assay [1] and in assay [2] were 6700 nM and 51 nM, respectively. In assay [3], the Selectivity turned out to be 131.
On to `O=P(O)(O)CN[C@@H](CC#Cc1ccccc1)c1nn[nH]n1`, for which the results for the half-maximal inhibitory concentration (IC50) in assay [1] and in assay [2] were 170 nM and 590 nM, respectively. Further, in assay [3], the Selectivity stood at 0.3.
`COc1ccc(CCNC(=O)[C@H](CC#Cc2ccc(F)cc2F)NCP(=O)(O)O)cc1OC`: the inhibition in assay [5] came to 21%. Besides, in assay [2], the IC50 amounted to 160 nM.
`CSCC[C@H](NC(=O)[C@H](CC#Cc1ccccc1F)NCP(=O)(O)O)C(=O)O`: the IC50 turned out to be 4060 nM in assay [1] and 230 nM in assay [2]. The Selectivity in assay [3] came to 18.
For `O=C(O)[C@H](CC#Cc1ccccc1F)NCP(=O)(O)O`, the IC50 in assay [1] was determined as 11000 nM; in assay [2] it was 240 nM. Moreover, in assay [3], the Selectivity came to 46.
Consider `O=C(NCCCc1ccccc1)[C@H](CC#Cc1ccc(F)cc1F)NCP(=O)(O)O`, for which the IC50 in assay [2] stood at 150 nM.
`CC(C)[C@H](NC(=O)[C@H](CC#Cc1ccccc1F)NCP(=O)(O)O)C(=O)O`: the 50% inhibitory concentration (IC50) in assay [1] was found to be 6300 nM; in assay [2], 110 nM. The Selectivity in assay [3] was 57.
In the case of `Cc1ccc(C#CC[C@H](NCP(=O)(O)O)c2nn[nH]n2)cc1`, the inhibition in assay [4] worked out at 45%.
For the compound `O=C(NCCc1ccc(Br)cc1)[C@H](CC#Cc1ccc(F)cc1F)NCP(=O)(O)O`, the IC50 in assay [1] was found to be 860 nM; in assay [2], 43 nM. In addition, the Selectivity in assay [3] is 20.
The compound `CC(C)C[C@H](NC(=O)[C@H](CC#Cc1ccccc1Cl)NCP(=O)(O)O)C(=O)O` gave an inhibition in assay [5] of 38%. Further, the IC50 in assay [2] came out at 4300 nM.
`COc1ccccc1C#CC[C@H](NCP(=O)(O)O)c1nn[nH]n1`: the inhibition in assay [4] is 0%.
For the compound `O=C(O)[C@H](CC#Cc1ccccc1F)NC(=O)[C@H](CC#Cc1ccccc1F)NCP(=O)(O)O`, the 50% inhibitory concentration (IC50) in assay [1] came out at 6300 nM; in assay [2] it was 28 nM. In addition, the Selectivity in assay [3] is 225.
For `O=C(NCCc1ccc(Br)cc1)[C@H](CC#Cc1ccccc1F)NCP(=O)(O)O`, the IC50 was determined as 40000 nM in assay [1] and 110 nM in assay [2]. Further, in assay [3], the Selectivity came to 364.
Taken in the same sequence, the figures for `O=C(NCCc1c[nH]c2ccccc12)[C@H](CC#Cc1ccccc1F)NCP(=O)(O)O` were 10000 nM, 76 nM and 132.
On to `O=C(NCCc1ccc(-c2ccccc2)cc1)[C@H](CC#Cc1ccc(F)cc1F)NCP(=O)(O)O`, for which the results for the IC50 in assay [1] and in assay [2] were 2500 nM and 28 nM, respectively. The Selectivity in assay [3] was found to be 89.
As for `O=C(NCCc1ccccc1)[C@H](CC#Cc1ccccc1F)NCP(=O)(O)O`, the IC50 amounted to 19000 nM in assay [1] and 230 nM in assay [2]. Besides, the Selectivity in assay [3] is 83.
As to `O=P(O)(O)CN[C@@H](CC#Cc1ccccc1F)c1nnn[nH]1`, the half-maximal inhibitory concentration (IC50) was determined as 14 nM in assay [1] and 150 nM in assay [2]. Also, the Selectivity in assay [3] is 0.1.
Take `O=C(NCCc1ccccc1)[C@H](CC#Cc1ccc(F)cc1F)NCP(=O)(O)O`: the IC50 in assay [2] was found to be 110 nM.
Consider `O=C(O)[C@H](Cc1ccccc1)NC(=O)[C@H](CC#Cc1ccccc1F)NCP(=O)(O)O`, for which the IC50 came to 1200 nM in assay [1] and 56 nM in assay [2]. In addition, in assay [3], the Selectivity came to 21.
Turning to `O=C(NCCc1ccc2ccccc2c1)[C@H](CC#Cc1ccc(F)cc1F)NCP(=O)(O)O`, the IC50 turned out to be 7000 nM in assay [1] and 53 nM in assay [2]. The Selectivity in assay [3] was determined as 132.
As for `O=C(NCCc1ccc(-c2ccccc2)cc1)[C@H](CC#Cc1ccccc1F)NCP(=O)(O)O`, the 50% inhibitory concentration (IC50) stood at 6500 nM in assay [1] and 33 nM in assay [2]. Besides, the Selectivity in assay [3] amounted to 197.
In the case of `O=C(NCc1ccccc1)[C@H](CC#Cc1ccccc1F)NCP(=O)(O)O`, the IC50 in assay [1] stood at 55000 nM; in assay [2], 250 nM. For the same compound, the Selectivity in assay [3] stood at 220.
As for `O=C(O)[C@H](Cc1ccc2ccccc2c1)NC(=O)[C@H](CC#Cc1ccccc1F)NCP(=O)(O)O`, the values for the concentration for half-maximal inhibition (IC50) in assay [1] and in assay [2] were 1300 nM and 25 nM, respectively. Further, the Selectivity in assay [3] was determined as 52.
In the case of `O=C(O)[C@H](CC#Cc1ccc(F)cc1F)NCP(=O)(O)O`, the IC50 in assay [1] came out at 26000 nM; in assay [2] it was 170 nM. In addition, the Selectivity in assay [3] stood at 153.
In the case of `O=C(NCCc1cccc2ccccc12)[C@H](CC#Cc1ccc(F)cc1F)NCP(=O)(O)O`, the results for the IC50 in assay [1] and in assay [2] were 6200 nM and 34 nM, respectively. Further, the Selectivity in assay [3] came out at 182.
On to `CC(C)C[C@H](NC(=O)[C@H](CC#Cc1ccc(F)cc1F)NCP(=O)(O)O)C(=O)N[C@@H](C)C(=O)O`, for which the concentration for half-maximal inhibition (IC50) in assay [1] is 5800 nM; in assay [2] it was 8 nM. In assay [3], the Selectivity was 725.
Consider `CC(C)C[C@H](NC(=O)[C@H](CC#Cc1ccccc1F)NCP(=O)(O)O)C(=O)O`, for which the IC50 in assay [2] was 120 nM.
`O=C(NCCc1ccccn1)[C@H](CC#Cc1ccc(F)cc1F)NCP(=O)(O)O`: the 50% inhibitory concentration (IC50) in assay [1] was 10000 nM; in assay [2], 310 nM. In addition, the Selectivity in assay [3] came to 32.
Turning to `O=C(NCCc1cccc2ccccc12)[C@H](CC#Cc1ccccc1F)NCP(=O)(O)O`, the half-inhibitory concentration (IC50) in assay [1] was 10700 nM; in assay [2] it was 130 nM. Moreover, in assay [3], the Selectivity is 82.
For `CC(C)C[C@H](NC(=O)[C@H](CC#Cc1ccccc1)NCP(=O)(O)O)C(=O)O`, the concentration for half-maximal inhibition (IC50) in assay [1] was determined as 948 nM; in assay [2], 510 nM. The Selectivity in assay [3] was determined as 1.9.
In the case of `CC(C)C[C@H](NC(=O)[C@H](CC#Cc1cccc(F)c1)NCP(=O)(O)O)C(=O)O`, the IC50 in assay [2] amounted to 400 nM.
Turning to `O=C(NCCc1c[nH]c2ccccc12)[C@H](CC#Cc1ccc(F)cc1F)NCP(=O)(O)O`, the results for the 50% inhibitory concentration (IC50) in assay [1] and in assay [2] were 9700 nM and 111 nM, respectively. Moreover, in assay [3], the Selectivity turned out to be 87.
Taken in the same sequence, the figures for `O=C(O)[C@H](Cc1ccc(-c2ccccc2)cc1)NC(=O)[C@H](CC#Cc1ccccc1F)NCP(=O)(O)O` were 250 nM, 13 nM and 19.
Consider `O=P(O)(O)C(CCc1cccc2ccccc12)N[C@@H](Cc1ccc(-c2ccccc2)cc1)c1nnn[nH]1` (stereo not given in full), for which the IC50 is 5 nM in assay [1] and 17 nM in assay [2]. For the same compound, the Selectivity in assay [3] was 0.29.
Take `CC(C)CCNC(=O)[C@H](CC#Cc1ccc(F)cc1F)NCP(=O)(O)O`: the IC50 amounted to 23000 nM in assay [1] and 140 nM in assay [2]. The Selectivity in assay [3] was 164.
In the case of `CN(CCc1ccccc1)C(=O)[C@H](CC#Cc1ccccc1F)NCP(=O)(O)O`, the inhibition in assay [4] was 3%.
